SUMO1 PPI mod – SUMO1-SIM interaction modulation; hit rate 0.33% among 360,000; P63165; inhibition, % at 20 µM; SUMO1 binding to a labelled peptide, TR-FRET, 1 h; AID 602429; in the data active = inhibition above about 37%
Target sequence (P63165 whole entry, looked up): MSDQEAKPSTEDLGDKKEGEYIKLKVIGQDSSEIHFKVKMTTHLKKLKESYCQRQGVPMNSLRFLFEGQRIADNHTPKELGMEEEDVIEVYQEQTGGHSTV
DNMT1 inh – DNMT1 (human) enzyme inhibition | DNMT1 molecular beacon, Hinp1I cleavage, fluorescence | inhibition (reported as % activation of signal), % at 10 µM | hit rate 0.83% among 360,000 | AID 588458; in the data active = inhibition above about 50%
LMPTP inh – blocks human LMPTP phosphatase | inhibition, % at 20 µM | AID 651560 | recombinant LMPTP-A, OMFP fluorogenic substrate, fluorescence intensity | P24666 | hit rate 0.22% among 360,000;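 active = compounds that cut the enzyme signal by at least half of the control window in the single-dose screen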;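 note: plate controls were DMSO wells with enzyme plus substrate for no effect and substrate without enzyme for full effect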
Target sequence (P24666 whole entry, looked up): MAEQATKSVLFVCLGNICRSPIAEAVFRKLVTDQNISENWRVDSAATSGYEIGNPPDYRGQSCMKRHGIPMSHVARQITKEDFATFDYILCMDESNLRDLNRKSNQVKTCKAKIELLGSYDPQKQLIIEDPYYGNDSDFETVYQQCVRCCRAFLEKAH
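Test system: LMPTP-A phosphatase enzyme; input: 0.625 nM LMPTP-A final; reagent: OMFP substrate, 400 µM final; compound dosing: 20 µM single dose, 3% DMSO; incubation: 50 min dark incubation at room temperature; measured by: endpoint fluorescence intensity from OMFP dephosphorylation; measure: % inhibition relative to no-enzyme and uninhibited control wells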
CSN inh – inhibitors of human CSN-mediated cullin deneddylation; Q92905; Purified CSN, SCF-Nedd8-OG deneddylation, fluorescence polarization; inhibition, % at 12.5 µM; hit rate 0.38% among 360,000; AID 651999;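 active = pattern-corrected inhibition above about 35%, with an unprinted fluorescence ratio check between 0.5 and 1.5, limit read from the data, passing the limit was not always enough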;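 note: 0% = enzyme with substrate and 100% = substrate without enzyme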
Target sequence (Q92905 whole entry, looked up, one chain of several): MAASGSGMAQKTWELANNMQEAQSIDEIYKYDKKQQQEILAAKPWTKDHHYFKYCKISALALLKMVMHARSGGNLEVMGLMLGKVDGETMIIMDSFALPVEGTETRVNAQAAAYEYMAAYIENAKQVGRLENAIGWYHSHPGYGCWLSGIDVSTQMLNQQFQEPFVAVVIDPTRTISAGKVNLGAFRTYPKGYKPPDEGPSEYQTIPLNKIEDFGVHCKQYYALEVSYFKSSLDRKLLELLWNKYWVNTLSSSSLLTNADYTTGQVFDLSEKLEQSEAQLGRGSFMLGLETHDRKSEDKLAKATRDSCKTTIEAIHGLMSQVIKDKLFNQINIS
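Test system: purified human Csn5 enzyme expressed in HEK293T cells. Amount: 0.24 nM enzyme. Reagent: SCFSkp2-Nedd8OG substrate at 10 nM final. Schedule: 90 min incubation of compound, enzyme and substrate at room temperature. Detection: fluorescence polarization. Read-out: % inhibition of substrate cleavage by Csn5.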
Scp1 inh – Scp-1 (human) phosphatase inhibition; AID 493091; Q9GZU7; hit rate 0.88% among 340,000; inhibition, % at 20 µM; Recombinant Scp1, phosphopeptide, malachite green phosphate absorbance;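 active = inhibition above about 50% at 20 µM, limit read from the data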;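 note: plate controls were DMSO wells with enzyme for no effect and wells lacking enzyme for full effect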
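Test system – truncated SCP-1 phosphatase (76-261aa) · Reagent – Phosphorylated 17-residue peptide substrate · Incubation – 45 min room-temperature reaction, 5 min colour, 30 min stabiliser · Detection – colorimetric phosphate reagent with accelerator and stabiliser, absorbance at 630 nm · Measure – % inhibition at 20 µM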
STEP block – STEP (human) phosphatase inhibition; P54829; recombinant STEP, OMFP fluorogenic substrate, fluorescence; inhibition, % at 20 µM; hit rate 0.25% among 360,000; AID 588621;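 active = inhibition at 20 µM, scaled per plate between control wells, above about 37%, limit read from the data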;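 note: 0% = DMSO with enzyme and substrate and 100% = substrate only without enzyme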
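Material: STEP (striatal-enriched tyrosine phosphatase) enzyme, cell-free | Medium: 50 mM Bis-Tris pH 6.0 with 2.5 mM DTT and 0.005% Tween 20 | Read-out: Percent inhibition scaled to no-enzyme and uninhibited-enzyme controls, plate-pattern corrected | Signal: Fluorescence read at 480 nm ex / 540 nm em | Times: 20 min reaction, room temperature, in the dark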
Scp-1 conf – Scp-1 (human) inhibition, single-dose confirmed; shares compounds with Scp1 inh; recombinant SCP-1 catalytic domain, phosphate release, malachite green absorbance; inhibition, % at 20 µM; hit rate 61% among 2,500; AID 540281;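 note: plate controls were DMSO with enzyme for no effect and buffer wells lacking enzyme for full effect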
Scp-1 MG ctr – counter-screen for Scp-1 inhibitors: colorimetric interference | shares compounds with Scp1 inh | apparent inhibition (interference), % at 20 µM | Colorimetric interference counterscreen, malachite green absorbance 630 nm | 2,500 tested, under 10 active;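 note: compounds added after enzyme reaction finished so only phosphate colour detection is probed; plate controls were DMSO wells with completed Scp-1 reaction for no effect and substrate wells lacking enzyme for full effect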
Scp1 DSF – binds human Scp-1, shifting its melting temperature. AID 540329. hit rate 25% among 1,500. Recombinant SCP1, Sypro Orange thermal shift Tm. shares compounds with Scp1 inh. thermal shift relative to vanadate control, % at 40 µM;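 active = substances whose mean melting-temperature shift, as a percentage of the reference inhibitor's shift, reaches about 5.3%, limit read from the data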;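 note: 0% = Tm of DMSO wells and 100% = Tm with sodium orthovanadate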
* hit, by the source's call; . = no result shown. A selection: hits, their analogues and other compounds. The true share with any hit is near 2%.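 Rule for the calls, unless noted: active = inhibition of at least 30% at 20 µM; inactive = the rest.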

SMILES	SUMO1 PPI mod	DNMT1 inh	LMPTP inh	CSN inh	Scp1 inh	STEP block	Scp-1 conf	Scp-1 MG ctr	others
CC1CCN(C(=O)COC(=O)/C=C/c2ccco2)CC1	-11.7	37.9	2.2	3.0	65.0*	9.9	25.0	-16.7
C[n+]1ccccc1Nc1cc([N+](=O)[O-])ccc1N	-10.8	0.3	0.2	1.9	69.1*	0.2	86.8*	-16.1	Scp1 DSF=-0.4
CCOc1ccc(S(=O)(=O)Nc2cc(SCC(=O)O)c(O)c3ccccc23)cc1	11.8	-2.4	2.8	19.5	11.0	4.5	.	.
COc1ccccc1-c1sc2cc3c(cc2c1C#CC1(O)CCCCC1)OCO3	-1.6	-22.8	2.2	-1.2	55.6*	-1.8	-13.7	-19.7
CC1CCCC(C)N1C(=O)COC(=O)/C=C/c1ccc(Br)o1 (stereo not drawn)	9.6	24.9	5.0	17.6	92.3*	5.7	58.0*	-12.9	Scp1 DSF=-5.7
COc1ccc(N2CC(C(=O)Nc3nc4ccccc4s3)CC2=O)cc1 (stereo not drawn)	2.6	0.2	-0.9	-2.0	-4.3	0.9	-3.0	-4.3
CCOC(=O)C(=N/O)/C(C)=N/NC(C)=O	-3.7	0.1	1.1	-5.6	-4.5	-1.7	.	.
O=C(Nc1ccccc1F)c1cc(-c2ccco2)nc2ccccc12	-0.3	40.2	6.4	4.0	68.4*	16.7	51.0*	-17.5	Scp1 DSF=-6.3
CCOC(=O)c1c(C)[nH]c(O)c1C=Nc1ccc(Cl)cc1	-12.5	-8.6	0.8	-3.6	-5.0	2.2	.	.
CCOC(=O)C1=C(C)Nc2ccccc2N/C1=N\S(=O)(=O)c1cc(C(=O)O)ccc1Cl	9.9	38.9	7.1	4.0	50.3*	9.6	40.9*	-18.9	Scp1 DSF=-4.8
Cc1nnc(SCC2=C(C(=O)O)N3C(=O)C(NC(=O)Cn4nc(C(F)F)cc4C)C3SC2)s1 (stereo not drawn)	11.1	27.4	-1.2	9.8	70.3*	6.4	51.6*	-21.7	Scp1 DSF=2.7
CN(C)CCN(Cc1cccs1)S(=O)(=O)c1csc(C(N)=O)c1	4.2	-0.5	-1.4	-1.8	1.8	-2.4	.	.
COc1ccc(/C=N/NC(=O)c2ccc(O)cc2O)cc1CSc1ccccn1	13.3	41.2	5.1	10.7	56.8*	-3.1	63.9*	1.7	Scp1 DSF=4.8
CC[n+]1ccc(C[n+]2ccccc2)c2ccccc21	-15.6	-7.8	-1.1	-4.5	96.9*	-2.1	86.2*	-10.4	Scp1 DSF=-3.7
O=C(N/N=C\C=C\c1ccc(Br)cc1)c1ccc2c(c1)OCO2	44.6*	81.4*	56.6*	49.3*	94.9*	97.8*	93.5*	-3.5	Scp1 DSF=-2.6
CC(C)n1c(SCC(=O)Nc2nncs2)nnc1-c1ccco1	.	.	.	.	94.1*	.	76.7*	-0.5	Scp1 DSF=-2.5
Cc1ccc(S(=O)(=O)Nc2ccc(O)c(Sc3ncn[nH]3)c2)cc1	0.4	-0.5	-0.3	4.4	-6.7	1.0	.	.
O=C(COC(=O)Cc1cccc(C(F)(F)F)c1)NCc1ccco1	10.9	91.9*	1.0	18.0	76.6*	8.3	67.9*	-8.4	Scp1 DSF=-0.1
Cn1ccsc1=NC(=O)c1ccc(=O)[nH]c1	1.5	1.5	-0.3	-0.2	94.0*	-0.9	-19.4	-16.4
c1ccc2c(Nc3nc(-c4ccncc4)nc4ccccc34)cccc2c1	4.8	-9.8	1.6	101.8	-1.9	-2.1	.	.
Cc1[nH]n(-c2ccc(F)cc2)c(=O)c1C=Nc1ccc(S(=O)(=O)N(C)C)cc1	-4.4	-2.5	-0.7	-0.2	-1.9	-0.7	.	.
O=C(Nc1nc2c(Cl)ccc(Cl)c2s1)C1CC1	3.0	9.2	-1.4	-1.2	-9.2	0.8	.	.
C[C@@H]1CN([C@@H](C)CO)C(=O)c2cc(-c3ccncc3)cnc2O[C@H]1CN(C)C(=O)c1cccc(F)c1	2.0	8.3	-4.7	-1.9	.	0.0	.	.
O=C(NCc1ccc(Cl)cc1)c1cccc(NC2=NC3CS(=O)(=O)CC3S2)c1 (stereo not drawn)	2.5	-1.5	-0.1	-4.1	-14.6	2.0	.	.
CCC(C)(O)c1[nH]c2ccc(C#N)cc2c1C (stereo not drawn)	-21.3	-0.1	-1.7	-0.9	9.3	0.5	.	.
SMILES	SUMO1 PPI mod	DNMT1 inh	LMPTP inh	CSN inh	Scp1 inh	STEP block	Scp-1 conf	Scp-1 MG ctr	others
Cc1ccc(NC(=O)c2cc(-c3ccc(C)o3)nc3ccccc23)cc1	-10.3	-10.8	0.4	4.5	10.1	0.8	.	.
Cc1ccc2oc(-c3cccc(NC(=S)NC(=O)c4cccs4)c3)nc2c1	-1.5	6.3	-1.8	-2.7	-4.2	-0.5	.	.
COc1cccc(/C=C2/NC(=O)N(CC(=O)Nc3ccc(C)cc3)C2=O)c1OCc1cccc(C(=O)O)c1	-30.8	0.8	1.5	36.9*	79.2*	11.0	71.5*	-19.7	Scp1 DSF=-0.9
CN(C)c1cccc(N=C2C=C(N3CCOCC3)CC(C)(C)C2)c1	-2.6	-2.8	-2.1	-1.8	98.9*	-3.3	79.2*	-18.0	Scp1 DSF=-10.4
COc1cc(N)c(C(=O)c2nccc3cc(OC)c(OC)cc23)cc1OC	-8.2	-2.8	-1.6	2.0	-5.2	3.7	.	.
O=C(O)CN1C(=O)/C(=C/c2ccsc2)SC1=S	-14.1	-0.6	-0.1	1.0	-5.3	2.7	.	.
C/C(N)=C(/C#N)C(=O)COC(=O)CNC(=O)c1ccc(Cl)cc1Cl	4.2	5.2	-0.8	0.7	-8.6	-1.8	.	.
COC(=O)c1ccc(COc2ccc3c(c2)CCC3)o1	0.7	0.2	0.4	-1.7	-14.4	3.0	.	.
O=C(C(=O)N1CCCC1)c1c(-c2ccccc2)[nH]c2ccccc12	8.8	0.4	-0.8	-3.1	-9.8	1.5	.	.
CC(OC(=O)Cc1ccc(F)cc1)C(=O)NCc1ccc2c(c1)OCO2 (stereo not drawn)	0.1	0.8	0.1	1.4	-2.7	1.2	.	.
CCCCCCN1C[C@H](n2cc(-c3ccc(F)cc3)nn2)[C@@H](O)C[C@@H]1c1ccc(C)cc1	-0.5	-8.6	1.9	0.9	.	0.5	.	.
Cc1cc(C)cc(N(CCC#N)C(=O)COC(=O)c2ccc(OCc3c(C)noc3C)cc2)c1	6.4	-0.3	0.6	-4.6	50.7*	0.2	-15.7	-12.3
C=C(CN(C)C)C(=O)c1cc(OC)c(OC)cc1OC	1.0	-0.3	-1.5	-1.2	-1.8	-2.8	.	.
CC(=O)NC(CC(=O)OCC(=O)c1ccc(NC(=O)CC(C)C)cc1)c1ccccc1 (stereo not drawn)	0.8	17.9	2.8	4.9	52.5*	8.5	60.1*	-8.4	Scp1 DSF=-3.6
